Key:
[1] = target: T1, Steroid 17-alpha-hydroxylase/17,20 lyase (Homo sapiens, UniProt P05093); assay: Inhibition of human testicular microsomal Cytochrome P450 17A1
T1 sequence (P05093 whole entry): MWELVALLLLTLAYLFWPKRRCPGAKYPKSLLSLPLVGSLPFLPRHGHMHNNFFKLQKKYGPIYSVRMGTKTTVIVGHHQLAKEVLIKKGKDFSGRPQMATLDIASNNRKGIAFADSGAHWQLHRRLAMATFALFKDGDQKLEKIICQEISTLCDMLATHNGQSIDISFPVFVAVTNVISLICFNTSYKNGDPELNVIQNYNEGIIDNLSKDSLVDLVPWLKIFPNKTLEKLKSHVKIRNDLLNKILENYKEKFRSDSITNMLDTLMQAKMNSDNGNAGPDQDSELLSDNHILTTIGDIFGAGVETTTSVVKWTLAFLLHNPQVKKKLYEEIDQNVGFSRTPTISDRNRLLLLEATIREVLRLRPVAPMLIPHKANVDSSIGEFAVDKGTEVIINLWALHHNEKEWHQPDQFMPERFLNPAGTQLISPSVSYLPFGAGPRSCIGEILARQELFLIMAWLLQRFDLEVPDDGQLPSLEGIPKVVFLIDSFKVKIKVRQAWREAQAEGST
Method in brief: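 Human testis microsomes (orchidectomy tissue from untreated prostate cancer patients, stored at -70 °C, diluted in 0.1 M phosphate buffer). Radiometric: 10 μM [21-3H]-17α-hydroxypregnenolone, NADPH-generating system, pH 7.4, 10 min preincubation, then ~90 µg protein for 60 min under O2 at 34 °C. [3H]acetic acid measured in aqueous phase after chloroform extraction and charcoal. IC50 from log-log regression; six concentrations.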

[2] = target: T2, Steroid 17-alpha-hydroxylase/17,20 lyase (Rattus norvegicus, UniProt P11715); assay: Percent inhibition of rat testicular microsomal Cytochrome P450 17A1; design: concentration or dose not given beside the values
T2 sequence (P11715 whole entry): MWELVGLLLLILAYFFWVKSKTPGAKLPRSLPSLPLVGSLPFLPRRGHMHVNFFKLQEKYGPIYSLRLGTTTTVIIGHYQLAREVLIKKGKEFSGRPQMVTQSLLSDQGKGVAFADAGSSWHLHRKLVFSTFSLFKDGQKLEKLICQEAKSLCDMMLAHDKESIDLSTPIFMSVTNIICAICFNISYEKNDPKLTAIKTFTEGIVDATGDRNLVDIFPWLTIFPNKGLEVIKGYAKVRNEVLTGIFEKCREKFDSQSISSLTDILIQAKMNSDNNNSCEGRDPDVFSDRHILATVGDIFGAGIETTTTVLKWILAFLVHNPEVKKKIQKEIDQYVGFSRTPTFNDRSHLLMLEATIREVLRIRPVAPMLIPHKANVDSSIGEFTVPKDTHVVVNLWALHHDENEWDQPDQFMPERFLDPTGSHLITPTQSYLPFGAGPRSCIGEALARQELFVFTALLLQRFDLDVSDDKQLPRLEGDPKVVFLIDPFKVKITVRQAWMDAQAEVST
Method in brief: (§1)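 Single-concentration screen at 1500 nM using adult Sprague-Dawley rat testis microsomes. Incubation: 10 μM [21-3H]-17α-hydroxypregnenolone with NADPH-generating system, pH 7.4, 60 min, 34 °C, under O2. Percent inhibition was read from tritiated acetic acid in the aqueous phase after chloroform extraction of steroids.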

[3] = target: T2, Steroid 17-alpha-hydroxylase/17,20 lyase; assay: Inhibition of rat testicular microsomal Cytochrome P450 17A1
Method in brief: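 Adult Sprague-Dawley rat (200-250 g) testicular microsomes, about 90 µg protein. [21-3H]-17α-hydroxypregnenolone was used at 10 µM total. Cofactors were NADP 65 µM, glucose 6-phosphate 0.71 mM and G6PDH 0.13 IU in phosphate buffer pH 7.4. Compounds were preincubated 10 min, then reacted 60 min under O2 at 34 °C. Released [3H]acetic acid was counted after chloroform extraction and charcoal treatment.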

[4] = target: T1, Steroid 17-alpha-hydroxylase/17,20 lyase; assay: Percent inhibition of human testicular microsomal Cytochrome P450 17A1; design: concentration or dose not given beside the values
Method in brief: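 Human testis microsomes were incubated 60 min at 34 °C under O2 with 10 μM [21-3H]-17α-hydroxypregnenolone and NADPH-generating system (pH 7.4). Test compound was present at a single 150 or 400 nM. Inhibition was read from [3H]acetic acid released to the aqueous phase after chloroform extraction.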

[5] = target: T2, Steroid 17-alpha-hydroxylase/17,20 lyase; assay: Percent inhibition of rat testicular microsomal Cytochrome P450 17A1; No Inhibition; method in brief: as §1

Row | Structure (SMILES) | IC50 [1] [µM] | Inhibition [2] [%] | Conc [1] [nM] | IC50 [3] [µM] | Inhibition [4] [%] | Inhibition [5]
1 | CC(C1N=CC=N1)[C@H]1CCC2C3CCC4=CC(=O)CC[C@]4(C)C3CC[C@@]21C (some centres not stated) | > 30 |  |  |  |  | 
2 | C[C@]12CCC3C(CC=C4CC(O)CC[C@@]43C)C1CCC2c1ccon1 (some centres not stated) | 1.11 | 54 |  |  |  | 
3 | C[C@]12CCC(=O)C=C1CCC1C2CC[C@@]2(C)C1CC[C@@H]2C1N=CC=N1 (some centres not stated) |  | 25 | 400 |  |  | 
4 | C[C@]12CCC(=O)C=C1CCC1C2CC[C@]2(C)C(c3ccn[nH]3)=CCC12 (some centres not stated) | 0.059 |  |  | 0.076 |  | 
5 | C[C@]12CCC3C(CC=C4CC(O)CC[C@@]43C)C1CCC2c1ccno1 (some centres not stated) |  | 93 | 150 |  | 21 | 
6 | C[C@]12CCC(=O)C=C1CCC1C2CC[C@@]2(C)C1CC[C@@H]2c1cnc[nH]1 (some centres not stated) | 0.058 |  |  | 0.079 |  | 
7 | C[C@]12CCC(O)CC1=CCC1C2CC[C@]2(C)C(c3ccnn3-c3ccccc3)=CCC12 (some centres not stated) |  |  | 150 |  | 11 | Not Active
8 | C[C@]12CCC3C(CC=C4CC(O)CC[C@@]43C)C1CCC2c1ccn[nH]1 (some centres not stated) |  | 92 | 150 |  | 20 | 
9 | C[C@]12CC[C@H](O)CC1=CC[C@@H]1[C@@H]2CC[C@]2(C)C(c3ccn[nH]3)=CC[C@@H]12 | 0.042 |  |  | 0.028 |  | 
10 | C[C@]12CC[C@H]3[C@@H](CC=C4C[C@@H](O)CC[C@@]43C)[C@@H]1CC[C@@H]2c1cnc[nH]1 | 0.066 |  |  | 0.091 |  | 
11 | C[C@]12CC[C@H](O)CC1=CC[C@@H]1[C@@H]2CC[C@@]2(C)[C@H]1CC1O[C@]12c1cnc[nH]1 (some centres not stated) | 0.43 |  |  |  |  | 
12 | C[C@]12CC[C@H](O)CC1=CC[C@@H]1[C@@H]2CC[C@]2(C)C(c3ccno3)=CC[C@@H]12 | 0.108 |  |  | 0.084 |  | 
13 | C[C@]12CC[C@H](O)CC1=CC[C@@H]1[C@@H]2CC[C@]2(C)C(c3ncc[nH]3)=CC[C@@H]12 | 0.021 | 65 |  |  |  | 
14 | CC(=O)O[C@H]1CC[C@@]2(C)C(=CC[C@H]3[C@@H]4CC[C@H](C5=CNC(C(C)=O)N5)[C@@]4(C)CC[C@@H]32)C1 (some centres not stated) | 0.1 |  |  | 5.46 |  | 
15 | C[C@]12CC[C@H](O)CC1=CC[C@@H]1[C@@H]2CC[C@]2(C)C(c3c[nH]cn3)=CC[C@@H]12 | 0.024 |  |  | 0.049 |  | 
16 | CC(=O)O[C@H]1CC[C@@]2(C)C(=CC[C@H]3[C@@H]4CC[C@H](c5c[nH]cn5)[C@@]4(C)CC[C@@H]32)C1 | 0.199 | 55 |  |  |  | 
17 | Cc1ncc([C@H]2CC[C@H]3[C@@H]4CC=C5C[C@@H](O)CC[C@]5(C)[C@H]4CC[C@]23C)[nH]1 |  |  |  | 4.81 | 26 | 
18 | CC(=O)O[C@H]1CC[C@@]2(C)C(=CC[C@@H]3[C@@H]2CC[C@]2(C)C(c4cnc[nH]4)=CC[C@@H]32)C1 |  | 92 |  |  |  | 
19 | C[C@]12CCC(=O)C=C1CCC1C2CC[C@@]2(C)C1CC[C@]2(O)c1c[nH]cn1 (some centres not stated) | 1.2 |  |  |  |  | 
20 | C[C@]12CCC(=O)C=C1CCC1C2CC[C@]2(C)C(c3cnc[nH]3)=CCC12 (some centres not stated) | 0.05 |  |  | 0.014 |  | 
21 | Cn1ccc(C2=CCC3C4CC=C5CC(O)CC[C@]5(C)C4CC[C@]23C)n1 (some centres not stated) |  |  | 150 |  | 25 | Not Active
22 | Cn1nccc1C1=CCC2C3CC=C4CC(O)CC[C@]4(C)C3CC[C@]12C (some centres not stated) |  |  | 150 |  | 12 | Not Active
23 | Cc1nc(C2CCC3C4CC=C5CC(O)CC[C@]5(C)C4CC[C@]23C)co1 (some centres not stated) |  |  | 400 |  | 21 | Not Active
24 | C[C@]12CCC3C(CC=C4CC(O)CC[C@@]43C)C1CCC2c1ncc[nH]1 (some centres not stated) |  | 19 | 400 |  | 24 | 
25 | C[C@]12CCC(O)CC1=CCC1C2CC[C@@]2(C)C1CC[C@@H]2c1c[nH]c(-c2ccccc2)n1 (some centres not stated) |  |  | 400 |  | 21 | Not Active
26 | C[C@]12CCC(=O)C=C1CCC1C2CC[C@]2(C)C(c3ccno3)=CCC12 (some centres not stated) | 0.039 |  |  | 0.032 |  | 
27 | CC(=O)N1CCN(c2ccc(OC[C@H]3CO[C@](Cn4ccnc4)(c4ccc(Cl)cc4Cl)O3)cc2)CC1 [KETOCONAZOLE] |  |  |  | 1.07 |  | 

— ChEMBL document CHEMBL1130180, “17-Imidazolyl, pyrazolyl, and isoxazolyl androstene derivatives. Novel steroidal inhibitors of human cytochrome C17,20-lyase (P450(17 alpha)” (J Med Chem, 1997)
